Converted amounts (≈) assume the structure as drawn.
What was measured:
Plasmodium falciparum [1] = experiment: Antimalarial activity against Plasmodium falciparum NF54 infected in human serum at 20 ug/ml after 48 hrs by fluorometric method; format: functional
Procedure, shortened: (§1)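 Asynchronous P. falciparum NF54 at 1.5–2% parasitemia, 5% hematocrit in RPMI with 10% human serum, exposed 48 h at 37 °C under 90% N2/5% CO2/5% O2 at the stated concentration; parasite DNA stained with ethidium bromide after proteinase K lysis; viability % = (Flu treated − medium)/(Flu untreated − medium) ×100; triplicate.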

[2] = Toxicity in RBC (unknown origin) assessed as hemolysis after 48 hrs at 20 to 80 ug/ml by spectrophotometry; format: cell-based, Erythrocyte; conditions: red blood cells (RBC); read-out: Activity
Procedure, shortened: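 Red blood cells at 5% hematocrit in RPMI 1640 exposed to 20, 40 and 80 µg/mL for 48 h at 37 °C; free hemoglobin read spectrophotometrically at 542 nm.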

Plasmodium falciparum [3] = experiment: Antimalarial activity against Plasmodium falciparum NF54 infected in human serum after 48 hrs by fluorometric method; format: functional, organism-based
Procedure, shortened: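 Asynchronous P. falciparum NF54 cultures at 1.5–2% parasitemia, 5% hematocrit in RPMI with 10% human serum; equal volumes of parasite suspension and compound dilutions (from 100 µg/mL stock) incubated 48 h, 37 °C, 90% N2/5% CO2/5% O2. DNA extracted with proteinase K lysis, stained with ethidium bromide; fluorescence-based viability vs compound-free control. IC50 by Probit; triplicate.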

Plasmodium falciparum [4] = experiment: Antimalarial activity against Plasmodium falciparum NF54 infected in human serum at 22.2 ug/ml after 48 hrs by fluorometric method; format: functional; procedure, shortened: as §1

Row | IC50 (Plasmodium falciparum [3]) [µg/mL] | Compound | inhibition at 20 µg/mL (Plasmodium falciparum [1]) [%] | hemolysis at 48 h [2] [%] | inhibition at 22.2 µg/mL (Plasmodium falciparum [4]) [%]
1 |  | Cc1ccc(C2CC(c3cccc(Nc4ccnc5cc(Cl)ccc45)c3)=NN2C=O)cc1 (stereo unspecified) | 0 |  | 
2 | 38 (≈ 86.2 µM) | CC(=O)N1N=C(c2ccc(Nc3ccnc4cc(Cl)ccc34)cc2)CC1c1ccccc1 (stereo unspecified) | 33 | 2.8 | 
3 | > 100 | COc1ccc(C2CC(c3ccc(Nc4ccnc5cc(Cl)ccc45)cc3)=NN2C(C)=O)cc1 (stereo unspecified) | 38.3 | 3.1 | 
4 |  | COc1cc(C2CC(c3ccc(Nc4ccnc5cc(Cl)ccc45)cc3)=NN2C(C)=O)cc(OC)c1OC (stereo unspecified) | 0 |  | 
5 |  | CC(=O)N1N=C(c2ccc(Nc3ccnc4cc(Cl)ccc34)cc2)CC1c1ccc(C)cc1 (stereo unspecified) | 10.6 |  | 
6 | 14.1 (≈ 27.9 µM) | O=CN1N=C(c2ccc(Nc3ccnc4cc(Cl)ccc34)cc2)CC1c1ccc(Br)cc1 (stereo unspecified) | 50.8 | 3.2 | 
7 |  | O=CN1N=C(c2cccc(Nc3ccnc4cc(Cl)ccc34)c2)CC1c1ccc(Br)cc1 (stereo unspecified) | 12.5 |  | 
8 |  | CC(=O)N1N=C(c2ccc(Nc3ccnc4cc(Cl)ccc34)cc2)CC1c1ccc(Br)cc1 (stereo unspecified) | 6.8 |  | 
9 |  | CCN(CC)CCCC(C)Nc1ccnc2cc(Cl)ccc12 (stereo unspecified) [CHLOROQUINE PHOSPHATE] |  | 17.2 | 68.4
